Only some compounds are listed: those with a hit (about 2% of all), similar ones and a draw of the others.
HCV NS3 hel inh – inhibitors of HCV NS3 helicase, primary screen, biochemical, Cy5 molecular beacon fluorescence | 0.56% of 290,000 active | inhibition, % at 10.9 µM | NS3 helicase DNA unwinding | AID 1800, 2009;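 active = inhibition above the mean of all tested compounds plus 3 SD, set per campaign, cut at about 35% in these data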
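Control set: DMSO versus 110 µM thioflavine S; Material: NS3 helicase fragment of HCV; Measured by: Cy5 fluorescence at 0 and 60 min, beacon hairpin quenching; Read-out basis: percent inhibition from t60/t0 fluorescence ratio; Times: reaction time 60 min, 25 °C; Repeats: single replicate; Compound dosing: single dose, 10.9 µM nominal final, DMSO 0.8% final.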
GPR7 antag – GPR7 receptor antagonists, primary screen, cell-based, fluorescence, single concentration | Neuropeptides B/W receptor type 1 (Homo sapiens), P48145 | GPR7-expressing cells, fluorescence antagonist assay | inhibition, % at 4.4 µM | 1.1% of 290,000 active | AID 1861, 2009; in the data active = inhibition above about 16%, passing the limit was not always enough;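 note: cells stimulated with the agonist NPW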
Target sequence (P48145 whole entry, looked up): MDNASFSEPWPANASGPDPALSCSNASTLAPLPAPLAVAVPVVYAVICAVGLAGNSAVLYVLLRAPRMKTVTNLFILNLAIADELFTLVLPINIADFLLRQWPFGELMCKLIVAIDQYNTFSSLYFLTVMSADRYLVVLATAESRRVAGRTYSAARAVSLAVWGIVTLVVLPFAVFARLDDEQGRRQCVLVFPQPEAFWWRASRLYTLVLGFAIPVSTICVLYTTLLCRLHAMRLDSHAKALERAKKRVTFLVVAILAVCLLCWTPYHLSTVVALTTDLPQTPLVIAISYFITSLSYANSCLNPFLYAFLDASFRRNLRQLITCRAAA
EBNA-1 inh – EBNA-1 DNA-binding inhibitors, primary screen, biochemical, fluorescence polarization; AID 1950, 2009; 0.34% of 300,000 active; inhibition, % at 14.8 µM; in the data active = inhibition above about 28%
ZTA DNA inh – ZTA (EBV) inhibition in EBNA-1 counter-screen; inhibition, % at 11 µM; AID 2234; ZTA-DNA binding, fluorescence polarization; 0.15% of 320,000 active; in the data active = inhibition above about 33%
Target sequence (P03206 whole entry, looked up): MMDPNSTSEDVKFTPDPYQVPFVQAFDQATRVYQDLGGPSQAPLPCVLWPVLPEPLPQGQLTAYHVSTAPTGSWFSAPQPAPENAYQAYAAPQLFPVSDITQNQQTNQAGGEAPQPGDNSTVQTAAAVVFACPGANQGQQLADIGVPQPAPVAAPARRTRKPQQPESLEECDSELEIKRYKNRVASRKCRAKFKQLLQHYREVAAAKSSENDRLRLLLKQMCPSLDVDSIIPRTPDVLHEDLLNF
FID counter – compounds displacing fluorescent DNA intercalator, primary screen, artefact control for HCV NS3 helicase inhibitor project, biochemical, FID fluorescence. DNA fluorescent intercalator displacement. inhibition, % at 7.9 µM. 0.17% of 290,000 active. AID 1845, 2009; in the data active = inhibition above about 37%;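 note: higher means more ethidium bromide displaced from hairpin DNA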
GPR7 antag conf – GPR7 receptor antagonists, confirmation, cell-based, fluorescence, single concentration. shares compounds with GPR7 antag. GPR7-expressing cells, calcium fluorescence antagonist mode. inhibition, % at 4.4 µM. 52% of 2,400 active. AID 1952, 2009; in the data active = inhibition above about 24%;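 note: stimulated with the GPR7 agonist NPW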
MCHR1 antagonist – MCHR1 antagonists in cells, counter-screen for GPR7 antagonist project, cell-based, fluorescence, human. MCHR1-expressing cells, fluorescence antagonist assay. 62% of 2,400 active. shares compounds with GPR7 antag. inhibition, % at 4.4 µM; in the data active = inhibition above about 22%
Of the large screens only hits and unclear results are named; the others gave an inactive call (follow-up assays come after a bar, where shown).

Cc1ccc(NC(=O)CSc2nnc(-c3ccncc3)n2C)cc1C	GPR7 antag 83 | GPR7 antag conf inactive | MCHR1 antagonist inactive
CCOC(=O)C(=O)Nc1ccc([N+](=O)[O-])cc1OC	none
Cn1c(N)c(C(=O)COC(=O)CSc2ccc3ccccc3c2)c(=O)n(C)c1=O	none
COc1ccc(CN(CCC(c2ccccc2)C2CCOC(C)(C)C2)C(C)=O)cc1 (stereo unspecified)	GPR7 antag 23.7 | GPR7 antag conf inactive | MCHR1 antagonist 26.2
COc1ccccc1N1CCN(C(c2ccc(F)cc2)c2nnnn2C(C)C)CC1 (stereo unspecified)	GPR7 antag 43.0 (no result: EBNA-1 inh, ZTA DNA inh) | GPR7 antag conf inactive | MCHR1 antagonist inactive
O=C(O)Cc1ccc(C(=O)c2ccc(F)cc2)s1	GPR7 antag 23 | GPR7 antag conf inactive | MCHR1 antagonist inactive
CCOc1ccc(C(C)NC(=S)NCc2ccc(Cl)cc2)cc1 (stereo unspecified)	GPR7 antag 30 | GPR7 antag conf 61 | MCHR1 antagonist 70
Cc1ccccc1CC1(CO)CCCN(C(=O)c2ccccc2Cl)C1 (stereo unspecified)	GPR7 antag 34 | GPR7 antag conf 32 | MCHR1 antagonist inactive
CC(=O)NC(Cc1c[nH]c2ccccc12)C(=O)N1CCN(S(=O)(=O)c2ccccc2)CC1 (stereo unspecified)	none (no result: HCV NS3 hel inh, GPR7 antag, EBNA-1 inh, FID counter)
COc1ccc(NC(=O)/C(C#N)=C\c2cc(C)n(-c3ccc(Oc4ccc([N+](=O)[O-])cn4)cc3)c2C)cc1	none
Cc1c(N)cccc1-n1cccc1	none
COc1ccccc1NS(=O)(=O)c1cc(NC(=O)c2ccc3c(c2)OCCO3)ccc1C	GPR7 antag 27.2 | GPR7 antag conf inactive | MCHR1 antagonist 63.3
O=C(Nc1ccc(Cl)cc1)c1ccc(S(=O)(=O)N2CCOCC2)cc1	none
Cc1cccc(-c2nc(=S)c3c(n2Cc2ccco2)CCCC3)c1	GPR7 antag 28.2 | GPR7 antag conf inactive | MCHR1 antagonist inactive
O=C(Nc1ccc(N2CCN(C(=O)c3ccco3)CC2)c(Cl)c1)c1c(F)c(F)c(F)c(F)c1F	GPR7 antag 29.9 | GPR7 antag conf inactive | MCHR1 antagonist 78.5
C=CCC(=O)NC1CC(C)(C)Cc2c1cnn2-c1ccccc1C (stereo unspecified)	none
Cn1cccc1CC(=O)NNC(=O)Nc1ccc(Cl)cc1	none
CCOc1ccccc1NC(=O)c1cc(S(=O)(=O)NCc2ccco2)ccc1F	GPR7 antag 24.3 | GPR7 antag conf inactive | MCHR1 antagonist inactive
Cc1ccc(S(=O)(=O)N2CCC(C(=O)Nc3ccc4c(c3)OCO4)CC2)cc1	none
COc1ccc(CC(=O)NC(=S)Nc2ccc(S(=O)(=O)NC(C)(C)C)cc2)cc1	GPR7 antag 48.7 | GPR7 antag conf 72.4 | MCHR1 antagonist 69.8
Cc1ccccc1Oc1ncnc2oc(-c3ccccc3)cc12	GPR7 antag 29 | GPR7 antag conf 31 | MCHR1 antagonist inactive
COc1ccc(CC(=O)N(CCC2=CCCCC2)c2c(N)n(Cc3ccccc3)c(=O)[nH]c2=O)cc1OC	none (no result: HCV NS3 hel inh, GPR7 antag, FID counter)
CCNc1ccc(S(=O)(=O)NCCN(C)C)cc1[N+](=O)[O-]	none
CCCn1c(CN2CCN(C(=O)OCC)CC2)nc2c1c(=O)n(C)c(=O)n2C	none
CN1C(=O)C(/C(N)=N/NC(=O)c2ccccc2)C2CC1(C)Oc1ccccc12 (stereo unspecified)	GPR7 antag 99 | GPR7 antag conf inactive | MCHR1 antagonist inactive
CC(OC(=O)Cn1cnc2c1c(=O)n(C)c(=O)n2C)C(=O)NC1CCCCC1C (stereo unspecified)	none (no result: HCV NS3 hel inh, GPR7 antag, FID counter)
Cc1cccc(NC(=O)CNC(=O)c2ccc(-n3cncn3)c([N+](=O)[O-])c2)c1C	none (no result: HCV NS3 hel inh, GPR7 antag, FID counter)
CN(C)C=Nc1ncc2c3ccccc3n(CCN(C)C)c2c1C#N	none
CCC(NC(=O)c1[nH]c(C)c(C(C)=O)c1C)c1ccc(Br)cc1 (stereo unspecified)	GPR7 antag 29 | GPR7 antag conf inactive | MCHR1 antagonist inactive
COc1cc(Cl)c(C)cc1NC(=O)COC(=O)C(NS(=O)(=O)c1ccc(Cl)cc1)C(C)O (stereo unspecified)	none
COc1cccc(-c2ncc3ccccc3c2COC(=O)c2cccc(Br)c2)c1	none (no result: HCV NS3 hel inh, GPR7 antag, EBNA-1 inh, FID counter)
CCOC(=O)N1CCN(Cc2cn[nH]c2-c2ccc(-c3ccccc3)cc2)CC1	GPR7 antag 24.7 | GPR7 antag conf inactive | MCHR1 antagonist inactive
Clc1cccc(CN2CCc3c([nH]c4ccccc34)C2)c1Cl	GPR7 antag 50 | GPR7 antag conf 47 | MCHR1 antagonist 29
COc1ccc(CC(=O)O/N=C(\N)Cc2ccc([N+](=O)[O-])cc2)cc1	none
FC(F)(F)c1cc(-c2cccs2)nc2cc(-c3ccccc3)nn12	none
COc1cc(OC)cc(C(=O)NCCNc2nc3cc(C)cc(C)c3cc2C#N)c1	none
CC1(C)CC(=O)C/C(=N/NC(=O)COc2ccc3ccccc3c2Br)C1	GPR7 antag 104 | GPR7 antag conf inactive | MCHR1 antagonist inactive
O=C(NCc1ccccc1)C1CCCN(S(=O)(=O)c2ccc(-n3cnnn3)cc2)C1 (stereo unspecified)	GPR7 antag 23 | GPR7 antag conf inactive | MCHR1 antagonist inactive
O=C(NCC1CCCO1)c1cc(S(=O)(=O)N2CCCCC2)ccc1Cl (stereo unspecified)	none (no result: HCV NS3 hel inh, GPR7 antag, EBNA-1 inh, FID counter)
CCOc1cccc(=O)c2c(C)n(Cc3ccccc3)c(C)c12	none
COc1ccccc1N1CCN(C(=O)/C=C/c2cccc([N+](=O)[O-])c2)CC1	GPR7 antag 31.5 | GPR7 antag conf inactive | MCHR1 antagonist 33.0
CN1Cc2c(N3CCOCC3)nc3sc(C#N)c(N)c3c2CC1(C)C	none
CC(=O)Oc1ccc2c(c1)Oc1cc(OC(C)=O)ccc1C21OC(=O)c2ccccc21	GPR7 antag 105 | GPR7 antag conf 103 | MCHR1 antagonist 109
CC(Oc1ccccc1)C(=O)Nc1nnc(S(=O)(=O)Nc2ccccc2)s1 (stereo unspecified)	none
CCN(Cc1cnn(C)c1)C(=O)c1ccc2nc(Cc3cccc(Cl)c3)oc2c1	none
N#Cc1ccc(NC(=O)Nc2cccc(C#N)c2)cc1	GPR7 antag 25 (no result: EBNA-1 inh, ZTA DNA inh) | GPR7 antag conf 36 | MCHR1 antagonist 55
CCOc1ccc(C(=O)Nc2cccc3ncccc23)cc1Br	GPR7 antag 26 | GPR7 antag conf inactive | MCHR1 antagonist inactive
CCCC(=O)Nc1ccc(C(=O)COC(=O)c2cc(C)oc2C)cc1	none (no result: HCV NS3 hel inh, GPR7 antag, EBNA-1 inh, FID counter)
CC(C)c1ccc(/C=C2\SC(=O)N(CC(=O)NC3CCS(=O)(=O)C3)C2=O)cc1 (stereo unspecified)	none
Cc1cccc(NS(=O)(=O)c2ccc(C(=O)NCC(c3ccccc3)N(C)C)cc2)c1C (stereo unspecified)	GPR7 antag 33 (no result: EBNA-1 inh, ZTA DNA inh) | GPR7 antag conf 47 | MCHR1 antagonist 58
Nc1nnnn1CC(=O)OCc1cccc(Br)c1	GPR7 antag 27 | GPR7 antag conf inactive | MCHR1 antagonist inactive
